Measurements as given in ChEMBL document CHEMBL1121765, “3-Phenylpiperidines. Central dopamine-autoreceptor stimulating activity” (1981).
Active and inactive are the calls of the source. The rule behind the calls is not given here.

Columns and labels:
[1] = target: T1, Dopamine receptor (Rattus norvegicus) (UniProt P25115+P19020+P30729+P18901+P61169); assay: Evaluation of Dopamine receptor activation in striatum of reserpinized rat; assay type: functional, tissue-based
[2] = target: T1, Dopamine receptor (Rattus norvegicus); assay: Dopamine receptor activation in striatum of reserpinized rat; Inactive at >45 uM/Kg.; assay type: tissue-based
[3] = target: T1, Dopamine receptor (Rattus norvegicus); assay: Dopamine receptor activation in limbic system of reserpinized rat; Inactive at >45 uM/Kg.; assay type: tissue-based
[4] = target: T1, Dopamine receptor (Rattus norvegicus); assay: Evaluation for Dopamine receptor activation in limbic system of reserpinized rat; assay type: tissue-based
[5] = tested on: Rattus norvegicus; assay: Motor activity in reserpinized rats when 100 umol/kg was administered subcutaneously; assay type: functional
Method in brief: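 Rats pretreated ip with reserpine (10 mg/kg) 6 h before testing; compound given sc in neck region, rats placed singly in photocell motility meters immediately after and motor activity recorded for 60 min, testing between 1 and 6 p.m.; saline controls; gross behaviour observed.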

[6] = tested on: Rattus norvegicus; assay: Motor activity in reserpinized rats when 2 umol/kg was administered subcutaneously

Compound | ED50 [2] | ED50 [3] | further results
Oc1cccc(C2CCCN(C3CCCCC3)C2)c1 (centres undefined) |  |  | ED50 [1]: 45 µmol/kg
CCCN1CCCC(c2cccc(N)c2)C1 (centres undefined) | inactive | inactive | 
CCCN1CCCC(c2cccc(C#N)c2)C1 (centres undefined) | inactive | inactive | 
CCCNCCc1cccc(O)c1 |  |  | ED50 [4]: 0.9 µmol/kg; ED50 [1]: 0.8 µmol/kg
Oc1cccc(-c2cccnc2)c1 | inactive | inactive | 
Br.CCCN1CCCC(c2ccc(O)c(O)c2)C1 (centres undefined) |  |  | Motor activity [5]: 522
CC(C)N1CCC(c2cccc(O)c2)C1 (centres undefined) | inactive | inactive | 
CCCN1CCCC(c2cccc(C(=O)OC)c2)C1 (centres undefined) | inactive | inactive | 
Oc1cccc(C2CCNC2)c1 (centres undefined) | inactive | inactive | 
Oc1cccc(C2=CN3CCC2CC3)c1 | inactive | inactive | 
CCCN1CCCC(c2ccc(O)cc2)C1 (centres undefined) | inactive | inactive | 
CCCN1CCCC(c2cccc(CO)c2)C1 (centres undefined) | inactive | inactive | 
CCCN1CCCC(c2cccc(OC)c2)C1 (centres undefined) | inactive | inactive | 
CCCN1CCCC(c2cccc(C)c2)C1 (centres undefined) | inactive | inactive | 
Br.CCCN1CCCC(c2cccc(O)c2)C1 (centres undefined) |  |  | Motor activity [5]: 55
CCCN1CCCC(c2ccccc2O)C1 (centres undefined) | inactive | inactive | 
CCCN1CCC(c2cccc(O)c2)C1 (centres undefined) |  |  | ED50 [4]: 45 µmol/kg; ED50 [1]: 45 µmol/kg
CN1CCCC(c2cccc(O)c2)C1 (centres undefined) |  |  | ED50 [1]: 2.5 µmol/kg
CCCN1CCCC(c2cccc(C(N)=O)c2)C1 (centres undefined) | inactive | inactive | 
Oc1cccc(C2CCCN(Cc3ccccc3)C2)c1 (centres undefined) |  |  | ED50 [1]: 24 µmol/kg
CN1CCc2cccc3c2[C@H]1Cc1ccc(O)c(O)c1-3 [APOMORPHINE] |  |  | Motor activity [6]: 624
CCCN1CCCCC(c2cccc(O)c2)C1 (centres undefined) | inactive | inactive | 
CCCN1CCCC(c2ccccc2)C1 (centres undefined) | inactive | inactive | 
CCCCCN1CCCC(c2cccc(O)c2)C1 (centres undefined) |  |  | ED50 [1]: 0.9 µmol/kg
Oc1cccc(C2CN3CCC2CC3)c1 (centres undefined) | inactive | inactive | 
CC(C)(C)CN1CCCC(c2cccc(O)c2)C1 (centres undefined) |  |  | ED50 [1]: > 2.8 µmol/kg
